Experimental findings from ChEMBL document CHEMBL1122921, “Stereoselective antitumor properties in the Lewis lung carcinoma model using bis(morpholinomethyl) derivatives of tricyclic bis(dioxopiperazines)” (1985) are described below.

Where “and” joins values, the source holds several entries; their conditions need not be identical. Identical values can stand only once.

For experiment [1], the species on record is Mus musculus. As to the kind of experiment: Average body weight of mice was determined. Format: functional. The gist of the method:
(§1)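 Female BDF1 mice (19–21 g), 8–9 per group. Lewis lung carcinoma implanted on day 0 and the leg amputated on day 9. From day 9, 160 mg/kg ip q2d×4, given as a suspension or solution in 0.9% NaCl. Mice dying and those killed on day 50 were autopsied for body weight, lung weight, metastases (<2 or >2 mm) and metastasis incidence. Median survival and ILS were recorded, with ≥25% ILS taken as activity.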

For experiment [2], the species on record is Mus musculus. As to the kind of experiment: Number of mice with metastasis out of 9 mice tested. The experiment is classed as functional. In short, it runs like this:
(§2)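 Female BDF1 mice (19–21 g) were implanted with Lewis lung carcinoma on day 0 and amputated on day 9. Dosing was 160 mg/kg ip from day 9, q2d×4, as a suspension or solution in 0.9% NaCl. Dying mice and mice killed on day 50 were autopsied to count metastases (<2 mm, >2 mm) and mice bearing metastases.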

For experiment [3], the species on record is Mus musculus. As to the kind of experiment: compound was tested against autopsying on day 50th metastasis( <[…] mm size.) in mice. The experiment is classed as functional. The gist of the method: as §2
For experiment [4], the species on record is Mus musculus. As to the kind of experiment: compound was tested against autopsying on day 50th metastasis( >2 mm size.) in mice. Format: functional. The gist of the method: (§3)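 Female BDF1 mice (19–21 g), 10 per group, were implanted with 10^5 Lewis lung cells in the right hind leg on day 0, with leg amputation on day 10. Dosing was 160 mg/kg ip, either from −1 h on day 0 q2d×5 or from day 11 q2d×4, in saline prepared daily. Survivors were killed on day 50, and lung metastases were counted by size. Values are averages over 10 mice, dying and killed.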

The species entered for experiment [5] is Mus musculus. As to the kind of experiment: Average lung weight of mice was determined. Format: functional. In short, it runs like this: (§4)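 Female BDF1 mice (19–21 g), 10 per group. Lewis lung carcinoma, 10^5 cells in 0.05 mL, implanted in the right hind leg on day 0, and the leg amputated on day 10. Dosing was 160 mg/kg ip in 0.9% NaCl made daily, either from -1 h on day 0 q2d×5 (preamputation) or from day 11 q2d×4 (postamputation). Survivors were killed and autopsied on day 50, and values were averaged over all 10 mice. ILS ≥25% is taken as activity.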

The test system of experiment [6] is Mus musculus. As to the kind of experiment: Median survival time of 10 BDF1 mice was tested after administration of compound (Preamputation schedule 160 mg/kg). Format: functional. In short, it runs like this:
as §4

The species named for experiment [7] is Mus musculus. As to the kind of experiment: Number of 50-day survivors Out of 9 mice. Format: functional. In short, it runs like this:
as §1

For experiment [8], the species on record is Mus musculus. As to the kind of experiment: Compound was tested against autopsying on day 50th metastasis( <2 mm size) in mice. The experiment is classed as functional. In short, it runs like this:
as §1

Experiment [9] has as its system Mus musculus. As to the kind of experiment: Median survival time of 10 BDF1 mice was tested after administration of compound (Postamputation schedule 160 mg/kg).
The species named for experiment [10] is Mus musculus. As to the kind of experiment: Percent increase in life span was measured in mice. The experiment is classed as functional. In short, it runs like this:
as §4

The species named for experiment [11] is Mus musculus. As to the kind of experiment: Number of mice with metastasis Out of 9 mice. The experiment is classed as functional. In short, it runs like this: as §1
Experiment [12] is filed under the species Mus musculus. As to the kind of experiment: Compound was tested against autopsying on day 50th metastasis( >2 mm size) in mice. Format: functional. In short, it runs like this: as §3
Experiment [13] is filed under the species Mus musculus. As to the kind of experiment: Compound was tested against autopsying on day 50th metastasis( 1-2 mm size) in mice. The experiment is classed as functional. The gist of the method:
as §3

The species named for experiment [14] is Mus musculus. As to the kind of experiment: compound was tested against autopsying on day 50th metastasis( 1-2 mm size.) in mice. Format: functional. The gist of the method:
as §3

For experiment [15], the species on record is Mus musculus. As to the kind of experiment: (§5) Percent of mice without metastasis. Format: functional.
The species named for experiment [16] is Mus musculus. As to the kind of experiment: compound was tested against autopsying on day 50th metastasis( <1 mm size.) in mice. The experiment is classed as functional. In short, it runs like this:
as §3

The species entered for experiment [17] is Mus musculus. As to the kind of experiment: Compound was tested against autopsying on day 50th metastasis( <1 mm size) in mice. The experiment is classed as functional. The gist of the method: as §3
For experiment [18], the species on record is Mus musculus. As to the kind of experiment: Average lung weight per mouse was determined. Format: functional. The gist of the method: (§6)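 Female BDF1 mice (19–21 g) implanted with Lewis lung carcinoma on day 0. The tumour-bearing leg was amputated on day 9 or 10. Dosing was 160 mg/kg ip q2d in 0.9% NaCl. Dying mice were autopsied, and survivors were killed and autopsied on day 50.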

The species named for experiment [19] is Mus musculus. As to the kind of experiment: Average lung weight per mouse. Format: functional. The gist of the method: as §6
For experiment [20], the species on record is Mus musculus. The experiment is described as §5. The experiment is classed as functional. This is another data set of the same source.
The species entered for experiment [21] is Mus musculus. As to the kind of experiment: Number of 50-day survivors out of 10 mice; 2 mice died out of 6 with one metastasis each (5mm i.d.). The experiment is classed as functional.
For experiment [22], the species on record is Mus musculus. As to the kind of experiment: Average number of metastasis per mouse. The experiment is classed as functional. The gist of the method: as §6
The species named for experiment [23] is Mus musculus. As to the kind of experiment: Number of 50-day survivors Out of 10 mice. The experiment is classed as functional. The gist of the method:
as §4

Experiment [24] is filed under the species Mus musculus. As to the kind of experiment: Number of mice with metastasis Out of 8 mice. Format: functional. The gist of the method: as §1
The species named for experiment [25] is Mus musculus. As to the kind of experiment: Compound was tested against autopsying on day 50th metastasis( >2 mm size.) in mice. Format: functional. The gist of the method: as §4
For experiment [26], the species on record is Mus musculus. As to the kind of experiment: Number of 50-day survivors Out of 8 mice. The experiment is classed as functional. In short, it runs like this: as §1
The species entered for experiment [27] is Mus musculus. As to the kind of experiment: Compound was tested against autopsying on day 50th metastasis( <2 mm size.) in mice. Format: functional. The gist of the method: as §1
The species named for experiment [28] is Mus musculus. As to the kind of experiment: Number of 50-day survivors out of 9 mice. The experiment is classed as functional. In short, it runs like this:
as §1

The subject of experiment [29] is Mus musculus. As to the kind of experiment: Median survival time of 10 BDF1 mice was tested for compound (Postamputation schedule 160 mg/kg). The experiment is classed as functional. In short, it runs like this: as §4

`O=C1CN2CCN3CC(=O)N(CN4CCOCC4)C(=O)[C@H]3C2C(=O)N1CN1CCOCC1` (stereo in doubt; form 1): in the experiment filed under Mus musculus [1], the Body weight stood at 19.9 g. The M/T in the experiment filed under Mus musculus [2] came out at 1. For the same molecule, the Average No. of metastasis in the experiment listed under Mus musculus [3] came to 0 count; in the experiment filed under Mus musculus [4], 3 count. The molecule further registered a Lung weight in the experiment filed under Mus musculus [5] of 369 mg. Also, in the experiment with Mus musculus [6], the MST was 39 days. In addition, in the experiment listed under Mus musculus [7], the N/T was found to be 7.
One may read the ILS as how much longer treated animals lived than controls. A low value points to little gain in survival. Take `O=C1CN2CCN3CC(=O)NC(=O)[C@@H]3C2C(=O)N1` (stereo partly drawn): the Body weight in the experiment filed under Mus musculus [1] amounted to 17.7 g. For the same molecule, the Average No. of metastasis in the experiment listed under Mus musculus [8] stood at 2 count; in the experiment listed under Mus musculus [12], 13 count. This molecule also showed an MST with Mus musculus [9] of 39 days. The same molecule came in with a Lung weight in the experiment filed under Mus musculus [5] of 749 mg. Besides, the ILS in the experiment listed under Mus musculus [10] was determined as 16%. In the experiment listed under Mus musculus [11], this molecule registered a M/T of 7. Moreover, the N/T in the experiment listed under Mus musculus [7] turned out to be 2.
In turn, `O=C1CN2CCN3CC(=O)N(CN4CCOCC4)C(=O)[C@@H]3C2C(=O)N1CN1CCOCC1` (stereo partly drawn) yielded a Body weight in the experiment filed under Mus musculus [1] of 19.4 g. In the experiment filed under Mus musculus [2], this molecule displayed a M/T of 4. For the same molecule, the Average No. of metastasis in the experiment filed under Mus musculus [8] is 0 count; in the experiment listed under Mus musculus [12], 9 count. Further, the MST in the experiment with Mus musculus [9] is more than 50 days. Further, the Lung weight in the experiment listed under Mus musculus [5] came to 564 mg. The molecule further came in with an ILS in the experiment listed under Mus musculus [10] of more than 49%. Further, in the experiment listed under Mus musculus [7], the N/T is on record as 5.
As for `O=C1CN2CCN3CC(=O)N(CN4CCOCC4)C(=O)[C@H]3C2C(=O)N1CN1CCOCC1` (stereo in doubt; form 2), the Average No. of metastasis was 3.5 count in the experiment listed under Mus musculus [13]; 2.6 count in the experiment listed under Mus musculus [14]; 0.3 count in the experiment filed under Mus musculus [16]; 1 count in the experiment filed under Mus musculus [17]; 4.8 count in the experiment listed under Mus musculus [4]; 12.8 and 7.7 in the experiment filed under Mus musculus [22]. The Average No. of metastasis in the experiment listed under Mus musculus [12] turned out to be 8.3 count. Also, the Mice in the experiment filed under Mus musculus [15] and in the experiment filed under Mus musculus [20] was 40% each time. The Lung weight is 641 mg in the experiment listed under Mus musculus [18] and 538 mg in the experiment filed under Mus musculus [19]. Moreover, the N/T in the experiment listed under Mus musculus [21] came out at 6; in the experiment filed under Mus musculus [23] it was 4. The same molecule displayed an MST in the experiment on Mus musculus [6] of 39 days.
In the experiment filed under Mus musculus [1], `O=C1CN2CCN3CC(=O)NC(=O)[C@H]3C2C(=O)N1` (stereo partly drawn) displayed a Body weight of 17.8 g. Besides, the M/T in the experiment filed under Mus musculus [24] worked out at 5. Moreover, the figures for the “Average No. of metastasis” value in the experiment listed under Mus musculus [25] and in the experiment listed under Mus musculus [27] were 14% and 1%, respectively. Also, the MST with Mus musculus [9] amounted to 45 days. The N/T in the experiment filed under Mus musculus [26] worked out at 3. Further, in the experiment listed under Mus musculus [5], the Lung weight was determined as 813 mg. In the experiment filed under Mus musculus [10], this molecule came in with an ILS of 34%.
As to `O=C1CN2CCN3CC(=O)N(CN4CCOCC4)C(=O)[C@H]3C2C(=O)N1CN1CCOCC1` (stereo in doubt; 3), the N/T in the experiment filed under Mus musculus [28] and in the experiment filed under Mus musculus [7] was 5 in each case. For the same molecule, the MST in the experiment on Mus musculus [29] was determined as 35 days; in the experiment with Mus musculus [6], 38.5 days. In the experiment listed under Mus musculus [15], the Mice was 30% and 20%. The Average No. of metastasis is 0.2 count in the experiment listed under Mus musculus [17]; 15 and 13.8 in the experiment filed under Mus musculus [22]. Besides, the Lung weight in the experiment filed under Mus musculus [18] is 754 mg and 752 mg.
